V1R ag counter: counter-screen for oxytocin receptor agonists: human V1a receptor agonists | CHO-V1R cells, Fluo-8 calcium fluorescence, agonist mode; 0% DMSO, 100% 3 nM vasopressin | P37288 | activation, % at 3 µM | 0.25% of 320,000 active;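 active = activation above the mean activation of all tested compounds plus 3 SD, per screening run, cut at about 20% in these data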;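 note: signal is peak over basal fluorescence ratio across a 100 second FLIPR read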
Target sequence (P37288 whole entry, looked up): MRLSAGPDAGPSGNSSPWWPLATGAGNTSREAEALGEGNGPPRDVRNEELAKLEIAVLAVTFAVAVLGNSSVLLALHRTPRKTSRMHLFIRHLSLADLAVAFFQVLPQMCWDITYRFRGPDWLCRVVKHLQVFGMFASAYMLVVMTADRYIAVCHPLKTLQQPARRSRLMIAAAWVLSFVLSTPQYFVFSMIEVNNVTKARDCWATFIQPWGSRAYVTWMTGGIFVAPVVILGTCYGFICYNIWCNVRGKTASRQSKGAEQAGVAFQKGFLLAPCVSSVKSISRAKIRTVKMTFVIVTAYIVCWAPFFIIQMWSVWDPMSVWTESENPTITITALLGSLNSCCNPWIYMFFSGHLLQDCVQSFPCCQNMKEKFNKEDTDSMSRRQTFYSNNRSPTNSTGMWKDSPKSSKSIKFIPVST
OXTR potentiator: potentiates the human oxytocin receptor response | P30559 | AID 2445 | CHO-OTR cells, Fluo-8 calcium fluorescence, potentiator mode; 0% = oxytocin EC15, 100% = EC100 | 0.061% of 320,000 active | activation, % at 3 µM;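 active = activation above that plate's cutoff, the mean activation of tested compounds plus 3 SD, cut at about 6.6% in these data, passing the limit was not always enough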
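Material: human OTR in CHO cells. Compound: 3.0 µM, one dose. Timing: compound 6 min at room temperature before oxytocin, 100 s read. Evaluation: % activation of max/min ratio relative to oxytocin controls. Replication: single well per compound, singlicate. Signal: Fluo-8 calcium dye fluorescence.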
TAAR1 ag: human TAAR1 agonism. activation, % at 3 µM. CHO RD-HGA16 TAAR1, Fluo-8 calcium fluorescence; vehicle wells 0%, saturating PEA agonist 100%. 0.99% of 360,000 active. AID 624467;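 active = activation above the mean activation of all test compounds in the run plus 3 SD, cut at about 38% in these data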
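Test system: RD-HGA16 (CHO) cells co-expressing Gα16 and hTAAR1 | Doses: Single dose, 3 µM | Schedule: 17-24 h seeding, 75 min 37 °C dye, 30 min RT | Evaluation: % activation from peak over basal fluorescence ratio, DMSO-to-PEA scaled | Technique: Kinetic Fluo-8 calcium fluorescence | Benchmarks: Low control DMSO, high control PEA (EC100)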
OXTR agonist: human OXTR agonism | AID 2435 | P30559 | 0.32% of 320,000 active | CHO-OTR cells, Fluo-8 calcium fluorescence; normalized: DMSO 0%, oxytocin 100% | activation, % at 3 µM;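 active = activation above the mean of all tested compounds plus 3 SD, cutoff set per screening run, cut at about 20% in these data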;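 note: peak over basal fluorescence ratio from a 100 s FLIPR kinetic read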
TAAR1 antag: antagonists of human TAAR1. Q96RJ0. CHO RD-HGA16 TAAR1, Fluo-8 calcium fluorescence, antagonist. inhibition, % at 3 µM. 1.5% of 360,000 active. AID 624466;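 active = inhibition above a per-plate cutoff, the mean inhibition of test compounds on that plate plus 3 SD, cut at about 49% in these data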
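Test system: hTAAR1-expressing CHO RD-HGA16 cells, Gα16-coupled; Probe or stimulus: EC80 β-phenethylamine stimulus; Compound dosing: single nominal final test compound concentration of 3 µM; Timing: 140 s kinetic read after compound, 140 s after agonist; Signal: Fluo-8 calcium-sensitive fluorescence; Measure: % inhibition of agonist calcium response; Controls: DMSO and EC80 PEA controls.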
TAAR1 ag confirm: human TAAR1 agonism, confirmed. AID 651783. activation, % at 3 µM. 82% of 2,400 active. shares compounds with TAAR1 ag. CHO RD-HGA16 TAAR1, Fluo-8 calcium fluorescence; scaled: DMSO 0%, maximal phenethylamine 100%;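 active = activation above a cutoff set at the run's mean compound activation plus 3 SD, cut at about 39% in these data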
Ga16 ag counter: nonselective agonist in parental cells, TAAR1 agonist counter-screen. shares compounds with TAAR1 ag. CHO-Ga16 parental, Fluo-8 calcium fluorescence; normalized to maximal ATP response, DMSO zero. activation, % at 3 µM. 50% of 2,400 active. AID 651787;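 active = activation above the run cutoff, the mean activation over all tested wells plus 3 SD, cut at about 12% in these data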
TAAR1 desensitize: counter-screen for human TAAR1 agonists: agonists that desensitize TAAR1; 46% of 2,400 active; inhibition, % at 3 µM; shares compounds with TAAR1 ag; CHO RD-HGA16 hTAAR1, Fluo-8 calcium, beta-PEA response inhibition; AID 651951;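 active = inhibition above the run cutoff, the mean inhibition of all test compounds plus 3 SD, cut at about 49% in these data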;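 note: beta-PEA stimulus applied at its EC80; loss of beta-PEA calcium signal after compound pretreatment read as receptor desensitization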
Ga16 antag count: nonselective Ga16 antagonist in TAAR1 agonist counter-screen | shares compounds with TAAR1 ag | CHO-Ga16 ATP-induced calcium, Fluo-8 fluorescence | inhibition, % at 3 µM | 39% of 2,400 active | AID 651952;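 active = inhibition above the plate's mean compound inhibition plus 3 SD, computed per plate, cut at about 22% in these data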
A number is an active result; – = inactive; · = no result shown. Shown are actives, neighbours in structure and some others; about 2.3% of the full set was active somewhere.

SMILES	V1R ag counter	OXTR potentiator	TAAR1 ag	OXTR agonist	TAAR1 antag	TAAR1 ag confirm	Ga16 ag counter	TAAR1 desensitize	Ga16 antag count
O=c1[nH]c(=O)n(Cc2ccco2)c2c1C(C(F)(F)F)(C(F)(F)F)N=C(CCC1CCCCC1)N2	–	–	58	–	–	38	21	56	35
Cc1ccc(S(=O)(=O)N2CCN(C(=O)c3ccccn3)CC2)c(C)c1	–	–	–	–	–	·	·	·	·
Cc1ccc(C#N)c(SCc2ccccc2F)n1	–	–	–	–	–	·	·	·	·
CC(C)C[C@H]1CN=C(Nc2ccccc2)N1CCCC1CCCCC1	–	–	58.2	–	–	58.2	26.0	–	27.2
NC(N)=N/N=C/c1ccc(Br)cc1	–	–	58.4	–	–	80.5	–	–	–
COc1cc(C(=O)OCC(C)=O)c([N+](=O)[O-])cc1OC	–	–	–	–	–	·	·	·	·
Cn1nc(C(=O)N2CCN(c3ccc(Cl)cc3)CC2)c2c1-c1ccccc1S(=O)(=O)C2	–	–	–	–	–	·	·	·	·
Cc1nc2ccccc2c(=O)n1CCc1ccccc1	–	–	–	–	–	·	·	·	·
CCn1c(=NC(=O)c2ccc(N3C(=O)CCC3=O)cc2)sc2c(OC)ccc(OC)c21	–	–	–	–	–	·	·	·	·
O=Cc1cccn1-c1cccnc1	–	–	–	–	–	·	·	·	·
O=C(COC(=O)[C@H](Cc1ccccc1)NC(=O)c1ccco1)Nc1ccccc1	–	–	–	–	–	·	·	·	·
CC1(C)CCCN(C(=O)c2coc(=O)c(Br)c2)C1	·	·	79	·	76	100	–	95	–
CCN(CC)S(=O)(=O)c1ccc(/C=C/C(=O)OCC(=O)Nc2cccc3ccccc23)cc1	–	–	–	–	–	·	·	·	·
O=c1[nH]c(=O)n(-c2ccccc2)c2c1C(C(F)(F)F)(C(F)(F)F)N=C(CCC1CCCCC1)N2	–	–	47	–	–	101	70	95	52
COc1cc(/C=C2/C(=N)N3C(SC)=NSC3=NC2=O)ccc1OC(=O)c1ccco1	–	–	–	–	–	·	·	·	·
O=S(=O)(NC1=NCCC1)c1cccc(NC(=S)NCCc2ccccc2)c1	–	–	62	–	–	–	–	–	–
CC1(C)Cc2ccccc2-c2nc3n(c(=O)c21)CCCS3	–	–	–	–	–	·	·	·	·
CCN(CC)S(=O)(=O)c1ccc2oc(SCC(=O)NC3CC3)nc2c1	–	–	–	–	–	·	·	·	·
O=C(NCC1CCCO1)c1ccc(NC(=O)c2ccc(Br)cc2)cc1 (stereo not given)	–	–	78.0	–	–	95.2	–	71.4	–
FC(F)(F)c1cc(CO[C@@H]2CCCN[C@@H]2c2ccccc2)cc(C(F)(F)F)c1	–	–	70	–	–	–	29	–	–
COc1cc2[nH]c(=O)n(C3CCCCC3)c(=O)c2cc1OC	–	–	–	–	–	·	·	·	·
CN(CC(=O)Nc1cccc(F)c1)C(=O)c1ccc(C2SCCS2)cc1	–	–	–	–	–	·	·	·	·
CCCOc1ccc(C(=O)NNC(=S)NC(=O)c2ccco2)cc1	98	–	156	95	105	147	119	104	72
Cc1ccc(NC2=NCC(=O)N2CCc2ccccc2)cc1C	–	–	47.3	–	–	58.9	–	–	–
CCN1C(=O)Cc2cc(S(=O)(=O)NCCc3ccccc3)ccc21	–	–	51	–	–	46	–	–	–
SMILES	V1R ag counter	OXTR potentiator	TAAR1 ag	OXTR agonist	TAAR1 antag	TAAR1 ag confirm	Ga16 ag counter	TAAR1 desensitize	Ga16 antag count
O=C(CCCCCn1c(=S)[nH]c2ccc(N3CCOCC3)cc2c1=O)NCCc1ccccc1	–	–	55	–	–	70	–	–	–
O=C(Nc1cccc(-c2csc(Nc3ccc(Cl)cc3)n2)c1)c1ccccc1	–	–	–	–	–	·	·	·	·
COc1cc(C(=S)N2CCOCC2)cc(OC)c1O	–	–	–	–	–	·	·	·	·
CCOc1ccc(NC(=O)CN2C(=O)NC(C)(c3ccc(OC(F)F)cc3)C2=O)cc1 (stereo not given)	43	–	99	43	63	125	82	97	58
O=C(COC(=O)c1ccccc1C(=O)N1CCN(c2ccccc2)CC1)Nc1ccc(F)cc1	–	–	–	–	–	·	·	·	·
O=C(NCc1cccnc1)c1ccc(NC(=O)c2ccc(Br)cc2)cc1	–	–	57.2	–	–	58.2	–	–	–
O=C(CCn1c(=S)[nH]c2cc3c(cc2c1=O)OCO3)NCCc1ccccc1Cl	·	·	74	·	–	92	–	78	–
CCCCC(=O)Nc1cc([N+](=O)[O-])ccc1Cl	–	–	–	–	–	·	·	·	·
Cc1nnsc1NC(=O)OCc1ccc(C(F)(F)F)cc1	–	–	–	–	–	·	·	·	·
CN(C)CC(C(=O)c1ccccc1)c1ccccc1 (stereo not given)	–	–	–	–	–	·	·	·	·
CCN(CC)c1ccc(S(=O)(=O)N2CCOCC2)cc1NC(=O)COC(=O)c1ccco1	–	–	–	–	–	·	·	·	·
CCOC(=O)c1c(NC(=O)CN2C(=O)NC(C)(c3ccc(OC(F)F)cc3)C2=O)sc(C)c1C (stereo not given)	20	–	87	27	53	98	42	86	51
Cc1ccc(Cn2nnc(C(=O)Nc3cccc(C)c3C)c2N)cc1	38	–	118	38	81	123	85	87	59
NC(COCc1ccccc1)c1csc(Nc2cc(Oc3ccccc3)ncn2)n1 (stereo not given)	·	·	–	·	–	·	·	·	·
O=c1c2ccccc2c(C=Nc2cccc(O)c2)c(O)n1-c1ccc2c(c1)OCO2	–	–	62.2	–	–	81.8	40.8	67.2	26.0
Cc1ccc(S(=O)(=O)n2cccc2/C=C/[N+](=O)[O-])cc1	·	·	–	·	–	·	·	·	·
CC(=O)c1ccc(NC(=O)C2C3C=CC(C3=C(c3ccccc3)c3ccccc3)C2C(=O)O)cc1 (stereo not given)	–	–	75	–	–	102	71	–	–
COc1ccc(CC(=O)NC(=S)Nc2ccc(S(N)(=O)=O)cc2)cc1	24	–	81	25	–	88	40	–	28

Screening data as filed in PubChem.
